Legend:
[1] = Half life in human liver microsomes at 10 uM by LC-MS/MS analysis; format: ADME, microsome
Liver [2] = test: Metabolic stability in human liver microsomes assessed as compound remaining at 10 uM after 1 hr by LC-MS/MS analysis; format: ADME, microsome
Method in brief: (§1)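 Compound stability was measured in human or mouse liver microsomes as percent remaining after 1 h. Data came from two independent experiments, each run in triplicate.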

[3] = Cytotoxicity in human HepG2 cells after 48 hrs by Cell-titer Glo reagent based assay; conditions: read-out: LD50
Method in brief: (§2)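 Cells (HEK293, HepG2 or BEAS2B) exposed to compounds at a range of concentrations for 48 h; viability read by Cell-Titer Glo luminescence. Normalized to DMSO (negative) and 3-dibutylamino-1-(4-hexyl-phenyl)-propan-1-one at 150 μM final in DMSO (positive).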

Mus musculus [4] = test: Neurotoxicity in Swiss Webster mouse assessed as induction of senorimotor impairment at 40 mg/kg, ip administered 10 mins prior to testing and measured for 3 mins at 10 to 60 mins after drug administration by rotarod method; format: toxicity, organism-based; conditions: in vivo
Method in brief: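 Swiss Webster mice, pre-trained at 15 rpm until they held on for 3 min at three consecutive sessions, were given a single i.p. dose of 40 mg/kg in 10% DMSO/40% propylene glycol/50% PBS. Rotarod at 15 rpm for 3 min at 10, 30 and 60 min after dosing. Falls before 3 min scored as fail, with time of fall recorded. N = 10, mean ± SEM. Vehicle and diazepam 5 mg/kg i.p. controls. Mice rested 2–3 days between doses.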

Liver [5] = test: Metabolic stability in mouse liver microsomes assessed as compound remaining at 10 uM after 1 hr by LC-MS/MS analysis; format: ADME, microsome; method in brief: as §1
[6] = Cytotoxicity in human BEAS2B cells after 48 hrs by Cell-titer Glo reagent based assay; parameters: species or system BEAS-2B; conditions: read-out: LD50; method in brief: as §2
[7] = Cytotoxicity in HEK293 cells after 48 hrs by Cell-titer Glo reagent based assay; conditions: human, read-out: LD50; method in brief: as §2
[8] = (§3) Half life in mouse liver microsomes at 10 uM by LC-MS/MS analysis; format: ADME, microsome; conditions: liver microsomes
[9] = Solubility of the compound in 50% PBS/40% propylene glycol/10% DMSO at 10 uM; format: physicochemical; conditions: buffer
[10] = Solubility of the compound in PBS/1% DMSO at 10 uM; format: physicochemical; conditions: buffer
Method in brief: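 Solubility was judged at 10 μM in PBS containing 1% DMSO.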

Mus musculus [11] = test: Neurotoxicity in Swiss Webster mouse assessed as induction of senorimotor impairment at 15 mg/kg administered 10 mins prior to testing and measured for 3 mins at 10 to 60 mins after drug administration by rotarod method; format: toxicity, organism-based; conditions: in vivo
Liver [12] = test: as §3; format: ADME, microsome; conditions: microsomes, 10 µM

CCOC(=O)c1ncn2c1[C@@H]1CCCN1C(=O)c1cc(O)ccc1-2
half-life at 10 µM [1]: 11 h | Stability (Liver [2]): 91.7% | CC50 at 48 h [3]: > 400 µM | Activity (Mus musculus [4]): Non-Toxic | Stability (Liver [5]): 91.1% | CC50 at 48 h [6]: > 400 µM | CC50 at 48 h [7]: > 400 µM | half-life at 10 µM [8]: 9 h

[2H]C([2H])([2H])Oc1ccc2c(c1)C(=O)N1CCC[C@H]1c1c(C(=O)OC(C(F)(F)F)C(F)(F)F)ncn1-2
half-life at 10 µM [1]: 3.4 h | Stability (Liver [2]): 77.1% | CC50 at 48 h [3]: > 400 µM | Stability (Liver [5]): 62.5% | solubility [9]: Insoluble | CC50 at 48 h [6]: > 400 µM | CC50 at 48 h [7]: > 200 µM | half-life at 10 µM [8]: 1.82 h

COC(=O)c1ncn2c1[C@@H]1CCCN1C(=O)c1cc(OC)ccc1-2
half-life at 10 µM [1]: 11.1 h | Stability (Liver [2]): 89.7% | CC50 at 48 h [3]: > 400 µM | Stability (Liver [5]): 70.3% | CC50 at 48 h [6]: > 400 µM | CC50 at 48 h [7]: > 400 µM | half-life at 10 µM [8]: 2.15 h

CC(C)(C)OC(=O)c1ncn2c1[C@@H]1CCCN1C(=O)c1cc(O)ccc1-2
half-life at 10 µM [1]: 9.65 h | Stability (Liver [2]): 90.6% | CC50 at 48 h [3]: > 400 µM | Stability (Liver [5]): 46.6% | CC50 at 48 h [6]: > 400 µM | CC50 at 48 h [7]: > 400 µM | half-life at 10 µM [8]: 0.96 h

CCOC(=O)c1ncn2c1[C@@H]1CCCN1C(=O)c1cc(OC)ccc1-2
Stability (Liver [2]): 99.1% | CC50 at 48 h [3]: > 400 µM | Stability (Liver [5]): 85.4% | CC50 at 48 h [6]: > 400 µM | CC50 at 48 h [7]: > 400 µM | half-life at 10 µM [8]: 5.3 h

[2H]C([2H])([2H])Oc1ccc2c(c1)C(=O)N1CCC[C@H]1c1c(C(=O)SCC)ncn1-2
solubility [10]: Insoluble | CC50 at 48 h [3]: > 100 µM | solubility [9]: Insoluble | CC50 at 48 h [6]: > 100 µM | CC50 at 48 h [7]: > 100 µM

[2H]C([2H])([2H])Oc1ccc2c(c1)C(=O)N1CCC[C@H]1c1c(C(=O)O)ncn1-2
half-life at 10 µM [1]: 5.6 h | Stability (Liver [2]): 84.6% | CC50 at 48 h [3]: > 400 µM | Activity (Mus musculus [4]): Non-Toxic | Stability (Liver [5]): 84.6% | CC50 at 48 h [6]: > 400 µM | CC50 at 48 h [7]: > 400 µM | half-life at 10 µM [8]: 4.71 h

COc1ccc2c(c1)C(=O)N1CCC[C@H]1c1c(C(=O)SC(C)(C)C)ncn1-2
solubility [10]: Insoluble | CC50 at 48 h [3]: > 100 µM | solubility [9]: Insoluble | CC50 at 48 h [6]: > 100 µM | CC50 at 48 h [7]: 18.8 µM

[2H]C([2H])([2H])Oc1ccc2c(c1)C(=O)N1CCC[C@H]1c1c(C(=O)OCC(C)C)ncn1-2
half-life at 10 µM [1]: 3.35 h | Stability (Liver [2]): 78.7% | CC50 at 48 h [3]: > 200 µM | Activity (Mus musculus [4]): Toxic | Stability (Liver [5]): 22.4% | CC50 at 48 h [6]: > 200 µM | CC50 at 48 h [7]: > 100 µM | half-life at 10 µM [8]: 0.448 h

[2H]C([2H])([2H])Oc1ccc2c(c1)C(=O)N1CCC[C@H]1c1c(C(=O)OC)ncn1-2
half-life at 10 µM [1]: 16.3 h | Stability (Liver [2]): 92.9% | CC50 at 48 h [3]: > 400 µM | Activity (Mus musculus [4]): Toxic | Stability (Liver [5]): 85.9% | CC50 at 48 h [6]: > 400 µM | CC50 at 48 h [7]: > 400 µM | half-life at 10 µM [8]: 4.75 h

COc1ccc2c(c1)C(=O)N1CCC[C@H]1c1c(C(=O)OC(C)(C)C)ncn1-2
half-life at 10 µM [1]: 11.9 h | Stability (Liver [2]): 92.1% | CC50 at 48 h [3]: > 400 µM | Activity (Mus musculus [11]): Toxic | Stability (Liver [5]): 16.2% | CC50 at 48 h [6]: > 200 µM | CC50 at 48 h [7]: > 100 µM | half-life at 10 µM [8]: 0.402 h

COc1ccc2c(c1)C(=O)N1CCC[C@H]1c1c(C(=O)OC(C(F)(F)F)C(F)(F)F)ncn1-2
solubility [10]: Insoluble | CC50 at 48 h [3]: > 400 µM | solubility [9]: Insoluble | CC50 at 48 h [6]: > 400 µM | CC50 at 48 h [7]: > 200 µM

[2H]C([2H])([2H])Oc1ccc2c(c1)C(=O)N1CCC[C@H]1c1c(C(=O)NC3CC3)ncn1-2
half-life at 10 µM [1]: 30 h | Stability (Liver [2]): 88.1% | CC50 at 48 h [3]: > 400 µM | Stability (Liver [5]): 94.1% | CC50 at 48 h [6]: > 400 µM | CC50 at 48 h [7]: > 200 µM | t1/2 (Liver [12]): 0.295 h

[2H]C([2H])([2H])Oc1ccc2c(c1)C(=O)N1CCC[C@H]1c1c(C(=O)SC(C)(C)C)ncn1-2
solubility [10]: Insoluble | CC50 at 48 h [3]: > 100 µM | CC50 at 48 h [6]: > 100 µM | CC50 at 48 h [7]: 16.8 µM

Reference: ChEMBL document CHEMBL3992505, “Optimization of substituted imidazobenzodiazepines as novel asthma treatments” (Eur J Med Chem, 2017)
